Experimental data reported in ChEMBL document CHEMBL1149911, “Design and synthesis of peripherally restricted transient receptor potential vanilloid 1 (TRPV1) antagonists” (J Med Chem, 2008).

Key:
[1] = Ratio of drug level in brain to plasma in Sprague-Dawley rat at 5 mg/kg, iv; format: ADME, organism-based; set-up: dose 5 mg/kg, route intravenous
How it was run: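 Male Sprague-Dawley rats received a single iv dose of 5 mg/kg as a solution in DMSO (n = 3). Plasma and nonperfused whole brain were collected 30 min after dosing. Total compound concentration was measured by HPLC and expressed as a brain-to-plasma ratio.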

[2] = biological target: T1, Transient receptor potential cation channel subfamily V member 1 (Rattus norvegicus, UniProt O35433); assay: Antagonist activity at rat TRPV1 expressed in CHO cells assessed as inhibition of pH 5 acid-induced calcium influx; format: functional, cell-based
T1 sequence (O35433 whole entry): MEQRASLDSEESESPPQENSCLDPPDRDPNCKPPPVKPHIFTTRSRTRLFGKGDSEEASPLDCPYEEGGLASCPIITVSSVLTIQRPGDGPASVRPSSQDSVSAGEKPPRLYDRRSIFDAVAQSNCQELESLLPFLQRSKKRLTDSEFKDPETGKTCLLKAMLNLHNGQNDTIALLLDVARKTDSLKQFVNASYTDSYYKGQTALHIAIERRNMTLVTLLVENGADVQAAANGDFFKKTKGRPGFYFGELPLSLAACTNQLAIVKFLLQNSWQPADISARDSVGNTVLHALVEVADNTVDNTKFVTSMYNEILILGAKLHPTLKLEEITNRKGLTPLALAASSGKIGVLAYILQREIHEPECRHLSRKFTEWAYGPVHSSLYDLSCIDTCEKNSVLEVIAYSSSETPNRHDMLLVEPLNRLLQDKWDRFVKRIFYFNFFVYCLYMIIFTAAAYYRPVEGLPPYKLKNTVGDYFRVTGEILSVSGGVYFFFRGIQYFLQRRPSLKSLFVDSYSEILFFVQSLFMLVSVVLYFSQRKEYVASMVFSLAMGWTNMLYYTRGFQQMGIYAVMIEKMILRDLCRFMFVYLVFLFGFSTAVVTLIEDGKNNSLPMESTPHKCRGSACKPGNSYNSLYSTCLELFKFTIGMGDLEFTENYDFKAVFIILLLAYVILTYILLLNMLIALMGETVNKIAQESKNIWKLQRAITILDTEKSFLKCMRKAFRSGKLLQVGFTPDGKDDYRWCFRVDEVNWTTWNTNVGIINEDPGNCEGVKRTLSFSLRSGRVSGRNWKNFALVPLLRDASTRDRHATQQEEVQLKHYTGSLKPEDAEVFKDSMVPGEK
How it was run: (§1)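 CHO cells stably expressing rat TRPV1. Uptake of 45Ca2+ was triggered by capsaicin (500 nM) or by acid (pH 5), and test compounds were run over a concentration range. IC50 values are the mean ± SEM of at least two experiments, with triplicate wells at each concentration.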

[3] = biological target: T1, Transient receptor potential cation channel subfamily V member 1; assay: Antagonist activity at rat TRPV1 expressed in CHO cells assessed as inhibition of capsaicin-induced calcium influx; format: functional, cell-based; how it was run: as §1
[4] = Drug level in blood of Sprague-Dawley rat with capsaicin-induced flinching at 10 mg/kg, po administered 1 hr before capsaicin challenge; format: ADME, organism-based; set-up: dose 10 mg/kg, route oral; details: read-out: Drug uptake
Rattus norvegicus [5] = assay: Inhibition of capsaicin-induced flinching in Sprague-Dawley rat at 10 mg/kg, po administered 1 hr before capsaicin challenge; format: functional
How it was run: (§2)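 Rats received the test compound orally, then capsaicin. In vivo on-target activity was scored as percent inhibition of the capsaicin-evoked flinching response.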

[6] = Drug level in blood of Sprague-Dawley rat with capsaicin-induced flinching at 3 mg/kg, po administered 1 hr before capsaicin challenge; format: ADME, organism-based; set-up: dose 3 mg/kg, route oral; details: read-out: Drug uptake
Blood [7] = assay: Drug level in blood of Sprague-Dawley rat telemetry model at 10 mg/kg, po; format: ADME, organism-based; set-up: dose 10 mg/kg, route oral; details: in vivo
Rattus norvegicus [8] = assay: Inhibition of capsaicin-induced flinching in Sprague-Dawley rat at 3 mg/kg, po administered 1 hr before capsaicin challenge; format: functional; how it was run: as §2
Rattus norvegicus [9] = assay: Toxicity assessed as increase in body core temperature in Sprague-Dawley rat at 10 mg/kg, po by radiotelemetry relative to control; format: organism-based; set-up: dose 10 mg/kg, route oral; details: in vivo
Rattus norvegicus [10] = assay: Toxicity assessed as increase in body core temperature in Sprague-Dawley rat at 3 mg/kg, po by radiotelemetry relative to control; format: organism-based; set-up: dose 3 mg/kg, route oral; details: in vivo
Rattus norvegicus [11] = assay: Inhibition of capsaicin-induced flinching in Sprague-Dawley rat at 1 mg/kg, po administered 1 hr before capsaicin challenge; format: functional; how it was run: as §2
[12] = Drug level in blood of Sprague-Dawley rat with capsaicin-induced flinching at 1 mg/kg, po administered 1 hr before capsaicin challenge; format: ADME, organism-based; set-up: dose 1 mg/kg, route oral; details: read-out: Drug uptake
Blood [13] = assay: Drug level in blood of Sprague-Dawley rat telemetry model at 3 mg/kg, po; format: ADME, organism-based; set-up: dose 3 mg/kg, route oral; details: in vivo
Rattus norvegicus [14] = assay: Inhibition of capsaicin-induced flinching in Sprague-Dawley rat at 0.3 mg/kg, po administered 1 hr before capsaicin challenge; format: functional; how it was run: as §2
Rattus norvegicus [15] = assay: Toxicity assessed as increase in body core temperature in Sprague-Dawley rat at 1 mg/kg, po by radiotelemetry relative to control; format: organism-based; set-up: dose 1 mg/kg, route oral; details: in vivo
[16] = Drug level in blood of Sprague-Dawley rat with capsaicin-induced flinching at 0.3 mg/kg, po administered 1 hr before capsaicin challenge; format: ADME, organism-based; set-up: dose 0.3 mg/kg, route oral; details: read-out: Drug uptake
Blood [17] = assay: Drug level in blood of Sprague-Dawley rat telemetry model at 1 mg/kg, po; format: ADME, organism-based; set-up: dose 1 mg/kg, route oral; details: in vivo
[18] = biological target: T2, Transient receptor potential cation channel subfamily V member 1 (Homo sapiens, UniProt Q8NER1); assay: Antagonist activity at human TRPV1 assessed as inhibition of low pH-induced calcium influx; format: functional
T2 sequence (Q8NER1 whole entry): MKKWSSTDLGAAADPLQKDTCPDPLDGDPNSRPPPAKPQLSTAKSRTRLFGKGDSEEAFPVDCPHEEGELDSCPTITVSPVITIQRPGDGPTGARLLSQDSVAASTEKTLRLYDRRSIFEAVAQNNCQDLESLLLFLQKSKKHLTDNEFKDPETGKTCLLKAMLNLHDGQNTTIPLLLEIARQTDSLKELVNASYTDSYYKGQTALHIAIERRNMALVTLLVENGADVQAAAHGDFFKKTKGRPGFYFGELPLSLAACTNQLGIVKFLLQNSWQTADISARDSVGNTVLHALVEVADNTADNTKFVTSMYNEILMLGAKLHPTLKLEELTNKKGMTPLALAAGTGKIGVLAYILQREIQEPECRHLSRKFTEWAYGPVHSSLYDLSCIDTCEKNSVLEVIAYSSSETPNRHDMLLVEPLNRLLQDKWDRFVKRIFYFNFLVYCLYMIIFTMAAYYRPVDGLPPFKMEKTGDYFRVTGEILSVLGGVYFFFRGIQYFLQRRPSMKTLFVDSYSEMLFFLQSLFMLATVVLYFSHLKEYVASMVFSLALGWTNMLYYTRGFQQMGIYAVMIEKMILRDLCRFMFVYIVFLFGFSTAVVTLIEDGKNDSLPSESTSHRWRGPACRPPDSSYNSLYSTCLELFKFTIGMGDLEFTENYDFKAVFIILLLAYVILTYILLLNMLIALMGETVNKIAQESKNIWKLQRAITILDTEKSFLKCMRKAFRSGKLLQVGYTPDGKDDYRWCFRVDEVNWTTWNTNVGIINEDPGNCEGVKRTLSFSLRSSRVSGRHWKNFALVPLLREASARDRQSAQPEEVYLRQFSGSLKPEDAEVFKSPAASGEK

Rattus norvegicus [19] = assay: Toxicity assessed as increase in body temperature in Sprague-Dawley rat at 0.1 to 3 mg/kg, po after 60 mins; format: organism-based; set-up: dose 0.1-3 mg/kg, route oral; details: in vivo, 1 h
How it was run: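 Rodents were dosed orally at 0.1–3 mg/kg. Body temperature was recorded 60 min after drug administration and compared across doses.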

Rattus norvegicus [20] = assay: Inhibition of capsaicin-induced flinching in po dosed rat; format: functional, organism-based; how it was run: as §2
[21] = biological target: T2, Transient receptor potential cation channel subfamily V member 1; assay: Antagonist activity at human TRPV1 assessed as inhibition of capsaicin-induced calcium influx; format: functional

Kp [1]	IC50 [2]	IC50 [3]	SMILES	further results
0.4			Nc1nc2c(Oc3cc(-c4ccc(C(F)(F)F)cc4)ncn3)cccc2[nH]c1=O	
0.44			CC(=O)Nc1nc2c(Oc3cc(-c4ccc(C(F)(F)F)cc4)nc(N)n3)cccc2s1	
0.25	1.7 nM	0.9 nM	CC(C)CN1CCCCC1CNc1nc(C(F)(F)F)ccc1-c1cc(Oc2cccc3[nH]c(=O)c(N)nc23)ncn1 (configuration not stated)	
0.21	0.7 nM	0.7 nM	Nc1nc2c(Oc3cc(-c4ccc(C(F)(F)F)cc4NC(=O)c4ccccn4)ncn3)cccc2[nH]c1=O	
0.19	6 nM	2.4 nM	CC(=O)Nc1nc2c(Oc3cc(-c4ccc(C(F)(F)F)cc4NC(=O)NC(C)(C)C)ncn3)cccc2s1	
0.04	5.2 nM	4.1 nM	CC(C)(C)NC(=O)Nc1cc(C(F)(F)F)ccc1-c1cc(Oc2cccc3[nH]c(=O)c(N)nc23)ncn1	concentration at 1 h [4]: 196 ng/mL; inhibition in vivo at 10 mg/kg (Rattus norvegicus [5]): 43%
0.07	2.1 nM	3.3 nM	Nc1nc2c(Oc3cc(-c4ccc(C(F)(F)F)cc4NC(=O)c4ccncc4)ncn3)cccc2[nH]c1=O	concentration at 1 h [4]: 0.82 ng/mL; inhibition in vivo at 10 mg/kg (Rattus norvegicus [5]): 50%
0.04	6.4 nM	4.4 nM	COC[C@H](C)Nc1nc(Oc2cccc3[nH]c(=O)c(N)nc23)cc(-c2ccc(C(F)(F)F)nc2N)n1	concentration at 1 h [4]: 5.48 ng/mL; inhibition in vivo at 10 mg/kg (Rattus norvegicus [5]): 23%
0.11	2.7 nM	0.8 nM	Nc1nc(C(F)(F)F)ccc1-c1cc(Oc2cccc3[nH]c(=O)c(N)nc23)ncn1	concentration at 1 h [6]: 252 ng/mL; Drug uptake (Blood [7]): 1129.62 ng/mL; inhibition in vivo at 3 mg/kg (Rattus norvegicus [8]): 100%; Activity (Rattus norvegicus [9]): 1.1 °C
0.04	1.3 nM	0.7 nM	COCCNc1nc(C(F)(F)F)ccc1-c1cc(Oc2cccc3[nH]c(=O)c(N)nc23)ncn1	Activity (Rattus norvegicus [10]): 0.6 °C; inhibition in vivo at 1 mg/kg (Rattus norvegicus [11]): 100%; concentration at 1 h [12]: 19 ng/mL; Drug uptake (Blood [13]): 25.35 ng/mL
0.09	0.8 nM	1.1 nM	Nc1nc2c(Oc3cc(-c4ccc(C(F)(F)F)nc4N[C@@H]4CCOC4)ncn3)cccc2[nH]c1=O	concentration at 1 h [6]: 32.8 ng/mL; inhibition in vivo at 3 mg/kg (Rattus norvegicus [8]): 30%
0.07	2.7 nM	3.8 nM	COC[C@H](C)Nc1nc(Oc2cccc3[nH]c(=O)c(N)nc23)cc(-c2ccc(C(F)(F)F)cc2N)n1	concentration at 1 h [4]: 342 ng/mL; Drug uptake (Blood [7]): 289.24 ng/mL; inhibition in vivo at 10 mg/kg (Rattus norvegicus [5]): 95%; Activity (Rattus norvegicus [9]): 1.2 °C
0.07	2.6 nM	3.7 nM	Nc1nc(Oc2cccc3[nH]c(=O)c(N)nc23)cc(-c2ccc(C(F)(F)F)cc2)n1	
0.15	0.3 nM	0.3 nM	COC[C@@H](C)Nc1nc(Oc2cccc3[nH]c(=O)c(N)nc23)cc(-c2ccc(C(F)(F)F)cc2)n1	
0.05	0.8 nM	0.6 nM	COCCNc1nc(Oc2cccc3[nH]c(=O)c(N)nc23)cc(-c2ccc(C(F)(F)F)cc2)n1	inhibition in vivo at 0.3 mg/kg (Rattus norvegicus [14]): 93%; Activity (Rattus norvegicus [15]): 0.7 °C; inhibition in vivo at 1 mg/kg (Rattus norvegicus [11]): 100%; concentration at 1 h [16]: 24.9 ng/mL; Drug uptake (Blood [17]): 100.29 ng/mL
0.03	8.7 nM	16.1 nM	CC(O)CCNc1nc(Oc2cccc3[nH]c(=O)c(N)nc23)cc(-c2ccc(C(F)(F)F)cc2)n1 (configuration not stated)	concentration at 1 h [4]: 494 ng/mL; inhibition in vivo at 10 mg/kg (Rattus norvegicus [5]): 72%
0.04	5.7 nM	2.8 nM	CC(Nc1nc(Oc2cccc3[nH]c(=O)c(N)nc23)cc(-c2ccc(C(F)(F)F)cc2)n1)c1ccccn1 (configuration not stated)	concentration at 1 h [4]: 267 ng/mL; Drug uptake (Blood [7]): 241.9 ng/mL; inhibition in vivo at 10 mg/kg (Rattus norvegicus [5]): 94%; Activity (Rattus norvegicus [9]): 0.5 °C
0.19	1 nM	0.8 nM	COC[C@H](C)Nc1nc(Oc2cccc3[nH]c(=O)c(N)nc23)cc(-c2ccc(C(F)(F)F)cc2)n1	
0.93	3.6 nM	15.9 nM	CC(=O)Nc1nc2c(Oc3cc(-c4ccc(C(F)(F)F)cc4N)ncn3)cccc2s1	
0.24	2.1 nM	2 nM	CC(C)(C)CN1CCCCC1CNc1nc(Oc2cccc3[nH]c(=O)c(N)nc23)cc(-c2ccc(C(F)(F)F)cc2)n1 (configuration not stated)	
0.04	18.8 nM	2.2 nM	Nc1nc2c(Oc3cc(-c4ccc(C(F)(F)F)nc4NCCN4CCOCC4)ncn3)cccc2[nH]c1=O	concentration at 1 h [6]: 67.1 ng/mL; inhibition in vivo at 3 mg/kg (Rattus norvegicus [8]): 60%
0.1	5.9 nM	4.3 nM	COCCNc1nc(Oc2cccc3[nH]c(=O)c(N)nc23)cc(-c2ccc(C(F)(F)F)cc2N)n1	concentration at 1 h [4]: 298 ng/mL; inhibition in vivo at 10 mg/kg (Rattus norvegicus [5]): 71%
0.23	3.9 nM	1.5 nM	Nc1cc(C(F)(F)F)ccc1-c1cc(Oc2cccc3[nH]c(=O)c(N)nc23)ncn1	
0.04	61.9 nM	34.5 nM	Nc1nc(Oc2cccc3[nH]c(=O)c(N)nc23)cc(-c2ccc(C(F)(F)F)cc2N)n1	
			CC(=O)Nc1nc2c(Oc3cc(-c4ccc(C(F)(F)F)cc4)ncn3)cccc2s1 [AMG-517]	IC50 [18]: 0.6 nM; Activity (Rattus norvegicus [19]): Active; EC50 (Rattus norvegicus [20]): 0.33 mg/kg; IC50 [21]: 0.8 nM
